Results: ChEMBL document CHEMBL2146434, “Synthesis and biological evaluation of new amino acid and dipeptide derivatives of neocryptolepine as anticancer agents” (J Med Chem, 2012)

Tests used:
[1] = system: Lewis lung carcinoma cell line; test: Antineoplastic activity against mouse LLC cells xenografted in C57BL/6 mouse assessed as tumor growth inhibition at 100 mg/kg/day measured on day 17; conditions: 408 h, read-out: TGI
[2] = system: Lewis lung carcinoma cell line; test: Antineoplastic activity against mouse LLC cells xenografted in C57BL/6 mouse assessed as tumor growth inhibition at 100 mg/kg/day measured on day 11; conditions: 264 h, read-out: TGI
[3] = system: Lewis lung carcinoma cell line; test: Antineoplastic activity against mouse LLC cells xenografted in C57BL/6 mouse assessed as tumor growth inhibition at 100 mg/kg/day measured on day 14; conditions: 336 h, read-out: TGI
[4] = system: Lewis lung carcinoma cell line; test: Antineoplastic activity against mouse LLC cells xenografted in C57BL/6 mouse assessed as tumor growth inhibition at 100 mg/kg/day measured on day 16; conditions: 384 h, read-out: TGI
[5] = system: Lewis lung carcinoma cell line; test: Antineoplastic activity against mouse LLC cells xenografted in C57BL/6 mouse assessed as tumor growth inhibition at 100 mg/kg/day measured on day 18; conditions: 432 h, read-out: TGI
[6] = system: Lewis lung carcinoma cell line; test: Antineoplastic activity against mouse LLC cells xenografted in C57BL/6 mouse assessed as tumor growth inhibition at 100 mg/kg/day measured on day 21; conditions: 504 h, read-out: TGI
[7] = system: Lewis lung carcinoma cell line; test: Antineoplastic activity against mouse LLC cells xenografted in C57BL/6 mouse assessed as tumor growth inhibition at 100 mg/kg/day measured on day 23; conditions: 552 h, read-out: TGI
[8] = system: Lewis lung carcinoma cell line; test: Antineoplastic activity against mouse LLC cells xenografted in C57BL/6 mouse assessed as tumor growth inhibition at 100 mg/kg/day measured on day 12; conditions: 288 h, read-out: TGI
[9] = system: Lewis lung carcinoma cell line; test: Antineoplastic activity against mouse LLC cells xenografted in C57BL/6 mouse assessed as tumor growth inhibition at 100 mg/kg/day measured on day 19; conditions: 456 h, read-out: TGI
[10] = system: Lewis lung carcinoma cell line; test: Antineoplastic activity against mouse LLC cells xenografted in C57BL/6 mouse assessed as tumor growth inhibition at 100 mg/kg/day measured on day 24; conditions: 576 h, read-out: TGI
LoVo = test: Cytotoxicity against human LoVo cells after 72 hrs by SRB assay; type: functional, cell-based
Method in brief: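 IC50 is the compound concentration giving 50% inhibition of cell proliferation. It was determined on normal mouse BALB/3T3 fibroblasts and on human A549, MCF-7 and LoVo cancer lines, with doxorubicin hydrochloride and DiMIQ as reference compounds.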

[11] = Octanol-water partition coefficient, log P of the compound at pH 2.2; type: physicochemical
[12] = Octanol-water partition coefficient, log P of the compound at pH 5; type: physicochemical

Row | logP [11] | logP [12] | SMILES | inhibition in vivo at 100 mg/kg/day [1] | inhibition in vivo at 100 mg/kg/day [2] | inhibition in vivo at 100 mg/kg/day [3] | inhibition in vivo at 100 mg/kg/day [4] | inhibition in vivo at 100 mg/kg/day [5] | inhibition in vivo at 100 mg/kg/day [6] | inhibition in vivo at 100 mg/kg/day [7] | inhibition in vivo at 100 mg/kg/day [8] | inhibition in vivo at 100 mg/kg/day [9] | inhibition in vivo at 100 mg/kg/day [10] | IC50 (LoVo)
1 |  |  | O=P1(N(CCCl)CCCl)NCCCO1 (stereo not drawn) [CYCLOPHOSPHAMIDE ANHYDROUS] | 37% | 49.8% | 36.8% | 31.9% | 12.5% | 21.3% | 30.4% | 24.1% | 40% | 0% | 
2 | -1 | 2 | Cc1c2c3ccccc3nc-2n(C)c2ccccc12 |  |  |  |  |  |  |  |  |  |  | 200 nM
